HTRA1 inhibitor = HTRA1 serine protease inhibitors, primary screen, biochemical, fluorescence polarization, HTS; recombinant HTRA1, FP-rhodamine activity-based probe; inhibition, % at 5.96 µM; Q92743; actives 0.5% (n = 340,000); in the data active = inhibition above about 36%;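 also: 0% = enzyme with DMSO and 100% = wells lacking enzyme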
rCAG binder = binders of r(CAG) RNA repeats, primary screen, biochemical, fluorescence | r(CAG) RNA repeat, TO-PRO-1 dye displacement fluorescence | inhibition, % at 3 µM | actives 1.3% (n = 370,000);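 active = inhibition above the plate cutoff, the mean of all test compounds on that plate plus 3 SD, cut at about 35% in these data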;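 also: 0% = DMSO alone and 100% = 100 µM mitoxantrone as full dye displacement; higher means more dye released from RNA so lower well fluorescence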
SIAE primary = human SIAE inhibitors, primary screen, biochemical, fluorescence polarization, FP-Rh probe, 1536-well HTS; Sialate O-acetylesterase (Homo sapiens), Q9HAT2; SIAE FP-Rh probe binding; inhibition, % at 9.66 µM; actives 0.69% (n = 370,000);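 active = inhibition above a cutoff: mean of compounds within the control limits plus 3 SD of those, cut at about 17% in these data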;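 also: 0% = plate median of compound wells and 100% = probe without SIAE protein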
PRMT1 inh = PRMT1 methyltransferase inhibitors, primary screen, biochemical, fluorescence polarization; AID 652257, 2013; Protein arginine N-methyltransferase 1 (Homo sapiens), Q99873; recombinant PRMT1, activity-based probe fluorescence polarization; inhibition, % at 2.79 µM; actives 1.3% (n = 370,000);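 active = inhibition above about 21% made by adding two undisclosed values, limit read from the data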
Target sequence (Q99873 whole entry, looked up): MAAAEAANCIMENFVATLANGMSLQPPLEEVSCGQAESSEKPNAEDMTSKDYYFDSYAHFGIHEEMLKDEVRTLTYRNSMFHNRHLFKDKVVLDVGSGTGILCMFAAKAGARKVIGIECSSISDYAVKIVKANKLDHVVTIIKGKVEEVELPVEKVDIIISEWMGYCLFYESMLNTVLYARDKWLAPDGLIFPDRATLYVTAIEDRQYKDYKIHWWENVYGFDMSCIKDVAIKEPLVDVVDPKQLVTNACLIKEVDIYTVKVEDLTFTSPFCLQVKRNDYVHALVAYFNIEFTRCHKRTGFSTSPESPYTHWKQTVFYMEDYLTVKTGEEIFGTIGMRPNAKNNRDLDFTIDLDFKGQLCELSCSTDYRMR
mABHD4 FP = ABHD4 inhibitors, primary screen, biochemical, fluorescence polarization, mouse | (Lyso)-N-acylphosphatidylethanolamine lipase (Mus musculus), Q8VD66 | purified mABHD4, FP-Rh probe fluorescence polarization | inhibition, % at 8.92 µM | actives 0.54% (n = 370,000) | AID 720543, 2013;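 active = inhibition exceeding the mean over every tested compound plus 3 SD, cut at about 30% in these data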;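 also: 0% = plate median of compound wells and 100% = S159A mutant with DMSO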
Target sequence (Q8VD66 whole entry, looked up): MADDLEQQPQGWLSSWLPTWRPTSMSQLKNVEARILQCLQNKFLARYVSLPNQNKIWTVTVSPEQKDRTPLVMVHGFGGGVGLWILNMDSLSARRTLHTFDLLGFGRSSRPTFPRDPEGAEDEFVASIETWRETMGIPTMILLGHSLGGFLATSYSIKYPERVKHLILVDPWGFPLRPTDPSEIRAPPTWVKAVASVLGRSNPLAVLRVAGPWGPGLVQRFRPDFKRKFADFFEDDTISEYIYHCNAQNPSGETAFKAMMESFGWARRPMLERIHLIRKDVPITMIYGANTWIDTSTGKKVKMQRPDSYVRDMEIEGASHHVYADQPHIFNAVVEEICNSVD
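Material: mouse ABHD4 enzyme, wild type; Benchmarks: S159A mutant high control, sample median low control; Buffer or medium: HEPES pH 7.0, NaCl, Pluronic buffer; Signal: fluorescence polarization; Read-out: percent inhibition of probe binding, normalized to plate controls; Timing: pre-incubation 45 min, probe exposure 60 min, at 25 °C; Dosing: 8.92 µM, single dose.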
rCAG bind conf = small molecules binding CAG repeat RNA – biochemical, fluorescence, confirmation | r(CAG) RNA repeat, TO-PRO-1 dye displacement fluorescence | actives 70% (n = 4,300) | AID 652065, 2013 | inhibition, % at 3 µM | shares compounds with rCAG binder;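 active = inhibition above a per-plate cutoff, the mean inhibition of sample wells plus 3 SD, cut at about 35% in these data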;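 also: loss of TO-PRO-1 fluorescence as compound displaces dye from 1x1 AA loop RNA; 0% = DMSO only wells and 100% = 100 µM mitoxantrone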
dCAG dye counter = displacement of TO-PRO-1 from CAG DNA duplex, counter-screen for rCAG RNA repeat binder project, biochemical, fluorescence, TO-PRO-1 dye, d(CAG) DNA oligo. shares compounds with rCAG binder. d(CAG) DNA oligo TO-PRO-1 dye displacement. inhibition, % at 3 µM. actives 94% (n = 4,300). AID 652068, 2013;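 active = inhibition above its plate's cutoff, the mean test-well inhibition plus 3 SD, cut at about 4.8% in these data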;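 also: 0% = DNA dye mix with DMSO and 100% = 100 µM mitoxantrone; hits displace the dye from DNA and so lower well fluorescence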
DNA CAG DR = inhibitors of DNA CAG/GTC TO-PRO-1 complex, dose response, counter-screen for rCAG RNA repeat binder project, biochemical, fluorescence, TO-PRO-1 dye | shares compounds with rCAG binder | DNA CAG/GTC duplex TO-PRO-1 dye displacement fluorescence | IC50, µM | actives 20% (n = 250); in the data active = IC50 below about 10 µM
PRMT1 confirm = PRMT1 methyltransferase inhibitors, confirmation, biochemical, fluorescence polarization, triplicate; shares compounds with PRMT1 inh; recombinant His-PRMT1, activity-based probe fluorescence polarization; inhibition, % at 2.79 µM; actives 42% (n = 3,300); AID 687036, 2013;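 active = mean inhibition across replicates above the hit cutoff derived for the earlier primary screen, cut at about 22% in these data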
Starred values were filed as active, the others as inactive; i = inactive; nt = no result given. Compounds with a hit are over-represented: about 3.3% of the library has one in this group of screens.

SMILES | HTRA1 inhibitor | rCAG binder | SIAE primary | PRMT1 inh | mABHD4 FP | rCAG bind conf | dCAG dye counter | PRMT1 confirm | others
O=C(COC(=O)c1cc(-c2ccco2)nc2ccccc12)NCc1ccc2c(c1)OCO2 | -27 | 38* | 6 | 35* | 1 | 15 | 8.0* | 19
COC(=O)[C@]12C[C@H](CC(=O)NCC34CC5CC(CC(C5)C3)C4)C(=O)N(CCc3ccc(OC)c(OC)c3)C1=C[C@H](COCc1ccccc1)O[C@@H]2C | nt | 10 | 2 | 3 | 2 | nt | nt | nt
O=C(Nc1nc(-c2ccco2)c(-c2ccco2)s1)C1CCC1 | 10 | 37* | 2 | 35* | 13 | 21 | 11* | 19
Cc1ccc(OCC(=O)N/N=C\c2ccc(-c3cccc(C(=O)O)c3)o2)c(C)c1 | -11 | 46* | 0 | 2 | 2 | 42* | 11* | nt
Cc1cn(CC(=O)NCc2ccc3c(c2)OCO3)c(=O)[nH]c1=O | 3 | 0 | -4 | 2 | 4 | nt | nt | nt
CCC1CCC(C(=O)NNC(=O)c2cc(-c3ccco3)[nH]n2)CC1 (stereo not drawn) | 0 | 46* | -2 | 83* | 8 | 4 | 2 | 2
O=C(CSc1nc2ccccc2c(=O)n1Cc1ccco1)NCc1ccco1 | -5 | 6 | -1 | 14 | 8 | nt | nt | nt
O=C1C(=Cc2cn(-c3ccccc3)nc2-c2ccc(OCc3ccccc3)cc2)SC(=S)N1CCS(=O)(=O)O | nt | 59* | -97 | 43* | -106 | 72* | 49* | 5
N#Cc1c(-c2cccc(Br)c2)cc(-c2ccco2)[nH]c1=O | 15 | 51* | 0 | 33* | 11 | 45* | 16* | 10
O=C(Cc1nnc(NC(=O)c2ccccc2)s1)N/N=C/c1ccco1 | 4 | 71* | 1 | 41* | -15 | 6 | 5.7* | 8
CC(C)N(Cc1c(O)ccc2c(=O)c(-c3ccc(Cl)cc3)coc12)C(C)C | -41 | 42* | -4 | -3 | -1 | 18 | 10* | nt
O=C(OC12CCCN(C1)/C(=C/c1ccccc1)C2)c1ccc(Cl)cc1 (stereo not drawn) | nt | 3 | -1 | -5 | -1 | nt | nt | nt
COC(=O)[C@]12CCCCC=C1N(Cc1ccc(OC)cc1)C(=O)[C@@H]2CC(=O)NCC1CCCCC1 | nt | 4 | 1 | 3 | 3 | nt | nt | nt
O=S1(=O)c2c(cccc2N2CCSCC2)Oc2ccccc2CN1Cc1cn(Cc2ccc(Cl)cc2)nn1 | nt | 4 | -2 | 1 | -8 | nt | nt | nt
O=C(COC(=O)c1cc(-c2ccc(Cl)s2)nc2ccccc12)NCc1ccco1 | -57 | 36* | -28 | 30* | -33 | 15 | 6.6* | 3
Cc1ccc(NC(=O)CCC(=O)N2CCN(S(=O)(=O)c3ccc(C)cc3)CC2)cc1 | -1 | 2 | 7 | 2 | -11 | nt | nt | nt
CCOC(=O)N1CCN(C(=O)C[C@H]2C[C@@]3(C(=O)OC)C(=C[C@H](C(C)(C)C)O[C@@H]3C)N(Cc3cccc4ccccc34)C2=O)CC1 | nt | 0 | 1 | -2 | -13 | nt | nt | nt
N#Cc1c(-c2ccco2)nc(SCC(=O)Nc2cccc(Cl)c2)[nH]c1=O | -48 | 72* | -28 | 46* | -23 | 72* | 27* | 11 | DNA CAG DR=i
O=C(NC1=NCCS1)c1ccccc1Cl | 16 | -3 | 4 | -3 | -4 | nt | nt | nt
COc1cc(NC(=O)CSc2ncnc3sc4c(c23)CCCC4)c(C(=O)O)cc1OC | 0 | 67* | -3 | 32* | 11 | 53* | 17* | 7
COC(=O)c1ccccc1NC(=S)NC(=O)COc1ccccc1 | -17 | -2 | -1 | 1 | 3 | nt | nt | nt
O=C(CSc1ccc(-c2ccco2)nn1)c1ccc(F)cc1 | 21 | 37* | 5 | 54* | 22 | 9 | 4 | 13
CCc1nnc(NS(=O)(=O)c2ccc(NC(=O)CCC(=O)O)cc2)s1 | -3 | -2 | -2 | 2 | -2 | nt | nt | nt
O=C(O)c1cc(-c2ccc(-c3ccc(F)cc3)o2)nc2ccccc12 | 2 | 37* | 4 | 86* | 13 | 17 | 4 | 27*
N#Cc1ccc(CC(=O)c2ccccc2)[nH]c1=O | 28 | 35* | 7 | 29* | 43* | 14 | 4 | 0
SMILES | HTRA1 inhibitor | rCAG binder | SIAE primary | PRMT1 inh | mABHD4 FP | rCAG bind conf | dCAG dye counter | PRMT1 confirm | others
O=C(/C=C/c1ccco1)NC(=S)Nc1ccc(Cl)cn1 | 7 | 39* | 14 | 29* | 12 | 14 | 6.9* | -3
CCOC(=O)C1=C(C)N=c2sc(=Cc3ccc(OCC(=O)O)cc3)c(=O)n2C1c1ccc(Cl)cc1 (stereo not drawn) | nt | 83* | -32 | 42* | -66 | 59* | 26* | 13
Cc1nc(S/C(=C/c2ccc(-c3ccc(Cl)cc3)o2)C(=O)O)n[nH]1 | -4 | 11 | 4 | 6 | 7 | nt | nt | nt
Cc1c(CCCC(=O)O)sc(N)c1C(=O)c1cccc(C(F)(F)F)c1 | 10 | 47* | -1 | 31* | 25 | 27 | 5.0* | 11
CCOC(=O)CN1C(=O)S/C(=C\c2ccc(-c3cccc(C(=O)O)c3C)o2)C1=O | nt | 9 | -4 | 3 | 5 | nt | nt | nt
Cc1nc(N2CCN(C(=O)c3ccco3)CC2)c(C#N)c2c1CCCC2 | 7 | -5 | 2 | 4 | -1 | nt | nt | nt
O=c1nc2c(O)cccn2c2c1c(=O)[nH]c1ccccc12 | 17 | 40* | 3 | 34* | 0 | 2 | -1 | 34*
Cc1ccc(-n2c(SC/C=C/c3ccccc3)nnc2-c2cccs2)cc1 | nt | 5 | -5 | 1 | -12 | nt | nt | nt
CCOc1ccc(N2CSC3=C(C#N)C(c4ccco4)CC(=O)N3C2)cc1 (stereo not drawn) | 2 | 69* | -2 | 71* | 19 | 48* | 17* | 70*
CNc1ccccc1C(=O)OC(C)C(=O)Nc1ccc(S(=O)(=O)N2CCCC2)cc1 (stereo not drawn) | -35 | 7 | 2 | 3 | -21 | nt | nt | nt

Compound activity deposited in PubChem by The Scripps Research Institute Molecular Screening Center.
